Most compounds without a hit are left out; they make up all but 2.5% or so of the library.
Platelet DG rel: inhibitors of platelet dense granule secretion, primary screen, cell-based, MLPCN, human platelets | AID 1663, 2009 | 0.22% of 300,000 active | human platelet-rich plasma, SFLLRN dense granule ATP release, luminescence | inhibition, %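 (compounds screened at 7.5 µM in platelet-rich plasma)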;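 active = mean replicate score, as percent of positive control, at or above 50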
TRPC4 act: activators of mouse TRPC4 channel, primary screen, Fluo4 calcium, HEK293 TRPC4beta/mu-opioid cells. Fluo4 calcium fluorescence; hits give high values. B-score at 10 µM. 0.49% of 310,000 active. AID 2237, 2010;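 active = B-score above 5 SD of library B-scores, and initial fluorescence ratio not above library mean plus 5 SD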;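 also: positive B-score marks a calcium rise read as TRPC4 activation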
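Material: TRPC4beta and mu-opioid receptor HEK293 stable cells | Incubation: 45 min room-temperature Fluo4 loading, 110 s read | Detection: Kinetic Fluo4 calcium fluorescence | Measure: Integrated baseline-normalised fluorescence ratio, converted to per-well B score | Benchmarks: Low control buffer alone, high control maximal DAMGO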
TRPC6 act: mouse TRPC6 channel activators, primary screen, cell-based, HEK293, membrane potential dye; Short transient receptor potential channel 6 (Mus musculus), Q61143; HEK293-TRPC6 membrane potential dye fluorescence; hits give high values; B-score at 10 µM; 0.13% of 310,000 active;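 active = B-score of the integrated fluorescence ratio above library mean plus 3 SD, and starting fluorescence ratio within library mean plus 5 SD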;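 also: higher score means more depolarization so channel activation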
TRPC4 PAM: positive allosteric modulators of TRPC4, primary screen, cell-based, mouse TRPC4beta, HEK293 mu-opioid, Fluo-4 calcium | AID 2227, 2009 | B-score at 10 µM | Short transient receptor potential channel 4 (Mus musculus), Q9QUQ5 | 0.42% of 310,000 active | DAMGO EC20, Fluo-4 Ca2+ flux; hits give high values;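 active = B-score of calcium response area above 5 SD of library B-scores, with initial fluorescence ratio within 5 SD of library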;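 also: B-score of integrated fluorescence ratio over time as area under calcium response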
TRPC6 inhibitor: mouse TRPC6 channel inhibitors, primary screen, cell-based, HEK293, membrane potential dye; Short transient receptor potential channel 6 (Mus musculus), Q61143; ACh-evoked depolarization; hits give low values; AID 2553, 2010; 1.1% of 310,000 active; B-score at 10 µM;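 active = B-score under library mean minus 3 SD, initial fluorescence not abnormally high, positive integrated signal ratio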;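 also: B-score derived from integrated fluorescence ratio over the kinetic read; more negative B-score means stronger inhibition of depolarization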
TRPC4 block: inhibitors of mouse TRPC4 channel, primary screen, Fluo4 calcium, HEK293 TRPC4beta/mu-opioid cells. Short transient receptor potential channel 4 (Mus musculus), Q9QUQ5. 0.39% of 300,000 active. B-score at 10 µM. DAMGO-evoked Fluo4 calcium flux; hits give low values. AID 2247, 2010;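 active = B-score over 3 SD under the library average, no early fluorescence shift, positive overall ratio signal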
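test system = HEK293 cells with stable TRPC4beta plus mu-opioid receptor expression | detection = Fluo4 Ca2+ flux fluorescence | read-out = integrated fluorescence ratio relative to baseline, converted to per-well B score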
TRPC4 sel inh 2: second check of whether TRPC6 inhibitors also affect mouse TRPC4 | shares compounds with TRPC6 inhibitor | HEK293 TRPC4/MOR, membrane potential dye fluorescence; channel activated by saturating DAMGO dose | inhibition, % at 10 µM | 42% of 920 active | AID 2776;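 active = compounds whose fluorescence signal differed from control wells by over 3 SD, either direction, in both duplicate plates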
TRPC4 spec: mouse TRPC4 modulation by TRPC6 hits, confirmation, selectivity assay for TRPC6 inhibitor project, cell-based, HEK293 TRPC4/mu-opioid, membrane potential dye; shares compounds with TRPC6 inhibitor; membrane potential fluorescence; activity change, negative = inhibition, % at 10 µM; 61% of 920 active; AID 2777, 2010;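 active = rise or fall in signal beyond 3 SD of buffer-only wells in both replicate plates, either sign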;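 also: integrated kinetic ratio of fluorescence range over baseline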
HEK293 MPD ctr 2-1: nonspecific membrane potential effects, parental HEK293, confirmation, counter-screen for TRPC6 inhibitor project, cell-based, second counter screen; shares compounds with TRPC6 inhibitor; parental HEK293 membrane potential dye fluorescence; maximal acetylcholine challenge after compound addition; signal change vs control, % at 10 µM; 31% of 920 active; AID 2779, 2010;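 active = membrane potential signal moving either way by over 3 SD of the maximum-effect control, in both duplicate plates, meaning non-specific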
HEK293 MPD ctr-1: membrane potential modulation in parental HEK293, confirmation, counter-screen for TRPC6 inhibitor project, cell-based | shares compounds with TRPC6 inhibitor | parental HEK293 membrane potential dye fluorescence | membrane potential signal change, % at 10 µM | 60% of 920 active | AID 2780, 2010;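 active = membrane potential signal shifting up or down by more than 3 SD of buffer-only wells, on both duplicate plates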
HEK293 MPD ctr-2: parental HEK293 membrane potential modulation, confirmation, counter-screen for TRPC6 modulator project, cell-based. shares compounds with TRPC6 inhibitor. membrane potential dye fluorescence. membrane potential signal change, % at 10 µM. 51% of 2,400 active;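 active = membrane potential signal moves up or down beyond 5 SD from buffer-only wells, on both duplicate plates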
HEK293 MPD ctr 2-2: second check of TRPC6 modulator effects in parental HEK293 cells. shares compounds with TRPC6 inhibitor. 14% of 2,400 active. inhibition, % at 10 µM. AID 488926. membrane potential dye fluorescence; after compound, maximal acetylcholine stimulation;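 active = membrane potential signal drops by more than 5 SD from the mean control signal, in both duplicate plates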;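 also: plate controls were acetylcholine ECmax control wells for no effect and buffer only wells for full effect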
TRPC4/MOR mod: TRPC4 modulation by TRPC6 hit compounds, confirmation, selectivity assay for TRPC6 modulator project, cell-based, HEK293 TRPC4/mu-opioid, membrane potential dye, mouse; membrane potential fluorescence; shares compounds with TRPC6 inhibitor; 69% of 2,400 active; percent change from control (negative = decrease, positive = increase), % at 10 µM;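 active = membrane potential signal moved up or down beyond 5 SD of buffer control wells, in both duplicate plates, actives on both sides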;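 also: plate controls were assay buffer wells for no effect and DAMGO maximal-effect wells for full effect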
TRPC4 ctr inh 2: second selectivity test of TRPC6 modulators against mouse TRPC4; HEK293 TRPC4/mu-opioid, membrane potential dye fluorescence; stimulated with maximal-effect DAMGO; shares compounds with TRPC6 inhibitor; 55% of 2,400 active; inhibition, % at 10 µM; AID 488928;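 active = drop in membrane potential signal beyond 5 SD of the control wells in both duplicate plates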;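 also: TRPC4 counter screen for TRPC6 hits run under conditions tuned for TRPC6 not TRPC4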
TRPC6 block conf: mouse TRPC6 channel inhibitors, confirmation, HEK293 cells, membrane potential dye, duplicate; shares compounds with TRPC6 inhibitor; ACh-evoked depolarization; inhibition, % at 10 µM; 43% of 3,300 active; AID 488960, 2010;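 active = fluorescence ratio falls more than 5 SD below the full-stimulation control mean, in both duplicate runs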;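 also: integrated fluorescence ratio of peak minus minimum over baseline after agonist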
TRPC6 act conf: mouse TRPC6 channel activators, confirmation, HEK293 cells, membrane potential dye, duplicate | shares compounds with TRPC6 inhibitor | 11% of 2,800 active | AID 488961, 2010 | HEK293-TRPC6 membrane potential dye fluorescence, FDSS | activation, % at 10 µM;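 active = ratio signal rise beyond 5 SD above unstimulated control wells' mean, seen in both duplicate runs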;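 also: plate controls were buffer EC0 wells for no effect and acetylcholine ECmax response for full effect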
* hit, by the source's call; i = inactive; x = no result shown.

SMILES	Platelet DG rel	TRPC4 act	TRPC6 act	TRPC4 PAM	TRPC6 inhibitor	TRPC4 block	TRPC4 sel inh 2	TRPC4 spec	HEK293 MPD ctr 2-1	HEK293 MPD ctr-1	TRPC6 block conf	TRPC6 act conf	others
CCC1=NN(C(=O)c2ccc(Cl)cc2)C(O)(c2ccccc2)C1 (stereo unspecified)	-2	i	i	i	i	i	x	x	x	x	x	x
c1ccc(CN2CCC(Nc3ncnc4sccc34)CC2)cc1	-1	i	i	i	i	i	x	x	x	x	x	x
CN1CCN(c2ccc(NC(=O)c3ccc(Cl)cc3Cl)cc2)CC1	2	i	i	i	-5.9*	i	x	x	x	x	i	i	HEK293 MPD ctr-2=i;HEK293 MPD ctr 2-2=i;TRPC4/MOR mod=i;TRPC4 ctr inh 2=i
Cn1cccc1/C=C1\CCC/C(=C\c2cccn2C)C1=O	16	i	35*	i	i	i	x	x	x	x	i	66%*	HEK293 MPD ctr-2=261%*;HEK293 MPD ctr 2-2=i;TRPC4/MOR mod=98%*;TRPC4 ctr inh 2=i
Cc1nnc(SCCn2c(N3CCCCCC3)nc3c2c(=O)[nH]c(=O)n3C)s1	-3	i	i	i	i	i	x	x	x	x	x	x
CCC(C)(C)NC(=O)C(c1cccn1C)N(C(=O)Cn1nnc2ccccc21)c1ccc(OC)cc1OC (stereo unspecified)	-6	i	12*	i	-8.1*	i	x	x	x	x	38%*	68%*	HEK293 MPD ctr-2=124%*;HEK293 MPD ctr 2-2=i;TRPC4/MOR mod=44%*;TRPC4 ctr inh 2=41%*
CCOc1ccc(-c2cc(NC(=O)Cn3ncc4c3-c3ccccc3OC4)on2)cc1OCC	2	i	i	i	i	i	x	x	x	x	x	x
O=C(NN=C1CCCC1)c1ccc(Br)cc1	0	i	i	i	i	i	x	x	x	x	x	x

High-throughput results from PubChem.
